The results in this text go back to ChEMBL document CHEMBL4422693, “Antifungal Phenylpropanoid Glycosides from Lippia rubella” (J Nat Prod, 2019).

Molecules are shown by their SMILES. Values after ≈ are worked out from the molar mass of the structure shown.

In one data set the test system is Candida albicans. Description: Antimicrobial activity against Candida albicans ATCC 10231 after 48 hrs by microbroth dilution method. The data set is classed as functional. Particulars: ATCC 10231, 48 h. The procedure, abridged:
(§1)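 CLSI M27-A broth microdilution. Fungi at 10^6 cells/mL were grown in fresh BHI medium with samples at 1 pg/mL to 1 mg/mL, at 37 °C for 48 h. Growth was read daily by visible turbidity. MIC was the lowest concentration preventing growth. Inhibition was confirmed with resazurin (5 mg/100 mL PBS, pH 7.2) after a further 3 h at 37 °C. Amphotericin B was the positive control.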
In general terms: Broth dilution looks for growth in wells or tubes with falling amounts of substance.

In data set [1] the test system is Candida parapsilosis. The experiment in a line: Antifungal activity against Candida parapsilosis ATCC 22019 after 24 hrs by micro broth dilution method. Type of data set: functional. Particulars: Lodderomyces parapsilosis, ATCC 22019, 24 h.
Data set [2] relates to Cryptococcus neoformans. The experiment in a line: Antifungal activity against Cryptococcus neoformans isolate T1444 after 48 hrs by micro broth dilution method. Type of data set: functional. Particulars: isolate T1444, 48 h. A digest of the protocol:
as §1

Data set [3] concerns Candida parapsilosis. The experiment in a line: Antifungal activity against Candida parapsilosis ATCC 22019 after 48 hrs by micro broth dilution method. Particulars: Lodderomyces parapsilosis, ATCC 22019, 48 h.
Data set [4] deals with Cryptococcus neoformans. The experiment in a line: Antifungal activity against Cryptococcus neoformans isolate T1444 assessed as FIC index after 48 hrs in presence of amphotericin B by micro broth dilution method. The data set is classed as functional. The procedure, abridged:
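Checkerboard dose matrix in microplates. Sample and amphotericin B were each used below their single-agent MICs. Inoculum was 10^3 cells/mL, incubated at room temperature for 48 h. Growth was read visually and confirmed with resazurin. FIC for each agent is the MIC in combination divided by the MIC alone, and FICindex is the sum of the two FICs. Synergy is <0.5, additive is >0.5 to ≤1, and antagonism is >4.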

For data set [5], the system named is Cryptococcus neoformans. The experiment in a line: Antifungal activity against Cryptococcus neoformans ATCC 24067 after 48 hrs by micro broth dilution method. Type of data set: functional. Particulars: ATCC 24067, 48 h. A digest of the protocol: as §1
A short description of data set [6]: Hemolytic activity in human RBC after 1 hr by spectrophotometric method. Type of data set: ADME, cell-based, Erythrocyte. Particulars: human red blood cells (erythrocytes). The procedure, abridged:
(§2)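 Sample solutions (2000 to 15.6 μg/mL before mixing) were incubated with a 4% human O+ erythrocyte suspension in PBS (1:4 by volume) for 1 h at 37 °C. PBS was then added, and lysis was read at 590 nm. PBS served as the negative control and water as the positive control.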

In the next data set the test system is Erythrocyte. Description: Hemolytic activity in human RBC at MIC after 1 hr by spectrophotometric method. Type of data set: ADME, cell-based. The procedure, abridged: as §2

On to `C[C@@H]1O[C@@H](O[C@@H]2[C@@H](O)[C@H](OCCc3ccc(O)c(O)c3)O[C@H](CO)[C@H]2OC(=O)/C=C/c2ccc(O)cc2)[C@H](O)[C@H](OC(=O)/C=C/c2ccc(O)c(O)c2)[C@H]1O`, for which the values for the minimum inhibitory concentration (MIC) with Candida albicans, with Candida parapsilosis [1] and in the data set on Cryptococcus neoformans [2] were more than 125 µg/mL, more than 125 µg/mL and 125 µg/mL (≈ 162 µM), respectively.

In the case of `C[C@@H]1O[C@@H](O[C@@H]2[C@@H](O)[C@H](OCCc3ccc(O)c(O)c3)O[C@H](CO)[C@H]2OC(=O)/C=C/c2ccc(O)c(O)c2)[C@H](O)[C@H](O)[C@H]1OC(=O)/C=C/c1ccc(O)c(O)c1`, the MIC with Candida parapsilosis [3] is 125 µg/mL (≈ 159 µM); with Candida albicans it was more than 125 µg/mL; in the data set on Cryptococcus neoformans [2] it was 15.6 µg/mL (≈ 19.8 µM).

As for `COc1ccc(-c2cc(=O)c3c(O)cc(O[C@@H]4O[C@H](CO[C@@H]5O[C@@H](C)[C@H](O)[C@@H](O)[C@H]5O)[C@@H](O)[C@H](O)[C@H]4O)cc3o2)cc1` [ACACIIN], the MIC was more than 125 µg/mL in the data set on Candida parapsilosis [3], more than 125 µg/mL in the data set with Candida albicans and 125 µg/mL (≈ 211 µM) with Cryptococcus neoformans [2].

On to `C[C@@H]1O[C@@H](O[C@@H]2[C@@H](O)[C@H](OCCc3ccc(O)c(O)c3)O[C@H](CO)[C@H]2OC(=O)/C=C/c2ccc(O)c(O)c2)[C@H](O)[C@H](O)[C@H]1O` [ACETOSIDE], for which, in the data set with Cryptococcus neoformans [4], the “fractional inhibitory concentration index (FICI)” value amounted to 0.72. Also, the MIC against Cryptococcus neoformans [5] is 62.5 µg/mL (≈ 100 µM); against Candida parapsilosis [3], 125 µg/mL (≈ 200 µM); with Candida albicans it was more than 125 µg/mL; against Cryptococcus neoformans [2] it was 62.5 µg/mL (≈ 100 µM). In data set [6], this molecule showed an HC50 at 1 h of 1000 µg/mL. The Activity entry with Erythrocyte was “Non-Toxic”.

Turning to `C[C@@H]1[C@H](O)[C@@H](C)/C=C/C=C/C=C/C=C/C=C/C=C/C=C/[C@H](O[C@@H]2O[C@H](C)[C@@H](O)[C@H](N)[C@@H]2O)C[C@@H]2O[C@](O)(C[C@@H](O)C[C@@H](O)[C@H](O)CC[C@@H](O)C[C@@H](O)CC(=O)O[C@H]1C)C[C@H](O)[C@H]2C(=O)O` [AMPHOTERICIN B], the MIC is 0.125 µg/mL (≈ 0.135 µM) in the data set with Cryptococcus neoformans [5], 0.125 µg/mL (≈ 0.135 µM) in the data set on Candida parapsilosis [3], 0.25 µg/mL (≈ 0.271 µM) against Candida albicans and 0.125 µg/mL (≈ 0.135 µM) against Cryptococcus neoformans [2].

Regarding `C[C@@H]1O[C@@H](OC[C@H]2O[C@@H](OCCc3ccc(O)c(O)c3)[C@H](O)[C@@H](O)[C@@H]2OC(=O)/C=C/c2ccc(O)c(O)c2)[C@H](O)[C@H](O)[C@H]1O` [FORSYTHIASIDE], the “fractional inhibitory concentration index (FICI)” value in the data set with Cryptococcus neoformans [4] was 0.5. For the same molecule, the MIC is 31.2 µg/mL (≈ 50 µM) in the data set on Cryptococcus neoformans [5], more than 125 µg/mL in the data set with Candida parapsilosis [3], more than 125 µg/mL in the data set on Candida albicans and 31.2 µg/mL (≈ 50 µM) against Cryptococcus neoformans [2]. This molecule gave an HC50 at 1 h in data set [6] of 1000 µg/mL. Further, the Activity result with Erythrocyte is listed as “Non-Toxic”.

For `C[C@@H]1O[C@@H](O[C@@H]2[C@@H](O)[C@H](OCCc3ccc(O)c(O)c3)O[C@H](COC(=O)/C=C/c3ccc(O)c(O)c3)[C@H]2O)[C@H](O)[C@H](O)[C@H]1O` [ISOACTEOSIDE], in the data set on Cryptococcus neoformans [2], the MIC is more than 125 µg/mL.

As for `C[C@@H]1O[C@@H](OC[C@H]2O[C@@H](OCCc3ccc(O)c(O)c3)[C@H](O)[C@@H](O[C@@H]3O[C@@H](C)[C@H](O)[C@@H](O)[C@H]3O)[C@@H]2OC(=O)/C=C/c2ccc(O)c(O)c2)[C@H](O)[C@H](O)[C@H]1O` [POLIUMOSIDE], the MIC against Candida parapsilosis [3] is more than 125 µg/mL; with Candida albicans it was more than 125 µg/mL; with Cryptococcus neoformans [2] it was 62.5 µg/mL (≈ 81.1 µM).

In general, MIC refers to the lowest concentration found to suppress growth. Lower therefore signals a more susceptible organism. Broadly, the HC50 is the concentration giving 50% haemolysis. A high value points to less damage to red cells.
